What was measured:
[1] = target: Albumin (Homo sapiens, UniProt P02768); test: Human serum albumin index was measured by retention time on an HPLC column containing human albumin
How it was run: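 HPLC on a column containing human serum albumin. Retention volume of each compound is divided by that of a reference standard and normalized so the standard equals 100.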

[2] = Partition coefficient (logP); format: physicochemical; conditions: octanol/water
How it was run: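 Octanol/pH 7.4 buffer partition; values were either measured or calculated from tables of π values.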

[3] = target: Glutamate NMDA receptor; test: Affinity for the glycine binding site on rat N-methyl-D-aspartate glutamate receptor 1, determined by displacement of the glycine site antagonist [3H]L-689,560 from rat cortical membranes; format: cell membranes, Membrane
[4] = target: Glutamate NMDA receptor (Rattus norvegicus) (UniProt P35439+Q00959+Q00960+Q00961+Q62645+Q8VHN2+Q9R1M7); test: Protein binding index(PBI) reflects the relative displacement of [3H]glycine from rat cortical membranes in the presence and absence of 0.2% human serum albumin; format: cell membranes; conditions: Membrane
How it was run: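 [³H]glycine displacement from rat cortical membranes, with and without 0.2% (w/v) human serum albumin. Separation by centrifugation. Index = IC50 with albumin / IC50 without albumin.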

[5] = tested on: Mus musculus; test: Anticonvulsant activity measured by its ability to protect against audiogenic seizure in DBA/2 mice when dosed intraperitoneally 30 min prior to seizure induction.; format: functional; conditions: ip
How it was run: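 DBA/2 mice, compound dosed intraperitoneally 30 min before induction of audiogenic seizures. Reported as ED50 (mg/kg and μmol/kg) or as number protected/number tested at a single dose. For some compounds the test was run 10 min after dosing.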

Chain of Albumin (P02768 whole entry): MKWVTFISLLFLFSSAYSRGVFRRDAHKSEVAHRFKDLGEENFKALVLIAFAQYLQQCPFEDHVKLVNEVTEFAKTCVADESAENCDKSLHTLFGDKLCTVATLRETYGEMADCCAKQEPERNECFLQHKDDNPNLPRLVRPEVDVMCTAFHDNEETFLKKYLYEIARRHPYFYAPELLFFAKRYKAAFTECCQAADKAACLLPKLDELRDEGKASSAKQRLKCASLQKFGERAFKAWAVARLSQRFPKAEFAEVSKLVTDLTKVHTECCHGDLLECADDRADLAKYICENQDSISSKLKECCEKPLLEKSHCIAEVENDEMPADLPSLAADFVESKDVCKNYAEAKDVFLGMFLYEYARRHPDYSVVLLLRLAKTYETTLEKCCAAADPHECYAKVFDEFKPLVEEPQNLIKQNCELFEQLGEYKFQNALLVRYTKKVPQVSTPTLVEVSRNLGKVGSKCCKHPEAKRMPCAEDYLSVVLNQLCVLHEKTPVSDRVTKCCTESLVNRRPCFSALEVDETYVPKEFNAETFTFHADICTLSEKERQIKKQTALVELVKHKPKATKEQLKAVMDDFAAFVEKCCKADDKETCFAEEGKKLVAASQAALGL

SMILES	HSAI [1]	logP [2]	IC50 [3] [µM]	PBI [4]	ED50 [5] [mg/kg]
Oc1nc2cc(Cl)ccc2c(O)c1-c1cccc(Cc2ccc(CCN3CCOCC3)cc2)c1	49	3.01	0.009		
Nc1c(-c2ccccc2)c(=O)[nH]c2cc(Cl)ccc12	7		6.75		
CCc1cc(Cl)cc2nc(O)c(-c3ccccc3)c(O)c12	103				
O=c1[nH]c2cc(Cl)ccc2c(O)c1-c1cccc(NCc2ccccc2)c1	76		0.0096		
O=[N+]([O-])c1cc([N+](=O)[O-])c2nc(O)c(O)nc2c1	4				
O=C(OCCc1cccs1)c1c(O)nc2cc(Cl)ccc2c1O	44				
COCCOCOc1ccc(Cc2cccc(-c3c(O)nc4cc(Cl)ccc4c3O)c2)cc1	56		0.0036		
Oc1nc2cc(Cl)ccc2c(O)c1-c1cccc(-n2ccc3ccccc32)c1	322				
Oc1nc2cc(Cl)ccc2c(O)c1-c1ccsc1	11		0.352		
O=c1[nH]c2cc(Cl)ccc2c(O)c1-c1cccc(Cc2ccccc2)c1	126	2.83			
O=C(/C=C/c1c(C(=O)O)[nH]c2cc(Cl)cc(Cl)c12)Nc1ccccc1	197	2.24	0.001		
O=C(c1cccs1)c1c(O)c2ccc(Cl)cc2[nH]c1=O	9		1.09		
COc1ccc(CCOc2c(I)cc(C[C@@H](N)C(=O)O)cc2I)cc1	32	2.65	0.545	11.7	
Cn1cccc1-c1c(O)nc2cc(Cl)ccc2c1O	3		0.818		
Oc1nc2cc(Cl)ccc2c(O)c1-c1ccc(F)cc1	8		0.658		
COc1cccc(-c2c(O)nc3cc(Cl)ccc3c2O)c1	10		0.204		
Oc1nc2cc(Cl)ccc2c(O)c1-c1cccc(Cc2ccoc2)c1	50		0.0089		
CNCc1ccc(Cc2cccc(-c3c(O)nc4cc(Cl)ccc4c3O)c2)cc1	13		0.124		
O=C(c1ccc(Br)s1)c1c(O)nc2cc(Cl)ccc2c1O	40		0.954		
Nc1c(-c2ccccc2)c(O)nc2cc(Cl)ccc12				3.7	
COc1ccc(-c2c(O)c3ccc(Cl)cc3[nH]c2=O)cc1	8		0.421		
O=C(c1ccccc1)c1cccc(-c2c(O)nc3cc(Cl)ccc3c2O)c1	58		0.0036		
O=c1[nH]c2ccccc2c(O)c1-c1ccccc1	2		7.5		

SMILES	HSAI [1]	logP [2]	IC50 [3] [µM]	PBI [4]	ED50 [5] [mg/kg]
Cc1ccccc1Oc1cccc(-c2c(O)nc3cc(Cl)ccc3c2O)c1	163		0.0013		
O=C(c1ccc(Cl)s1)c1c(O)nc2cc(Cl)ccc2c1O	26		1.52		
O=C(O)c1cc(O)c2c(Cl)cc(Cl)cc2n1	5	-0.44		26.5	
CCOC(=O)c1c(O)c2ccc([N+](=O)[O-])cc2[nH]c1=O	1				
Oc1nc2cc(Cl)ccc2c(O)c1-c1ccc(Oc2ccccc2)cc1	159				8.3
C=CCOC(=O)c1c(O)c2ccc(Cl)cc2[nH]c1=O	6				
CSc1ccc(Cc2cccc(-c3c(O)nc4cc(Cl)ccc4c3O)c2)cc1	267		0.0024		
O=c1[nH]c2cc(Cl)c(Cl)c([N+](=O)[O-])c2[nH]c1=O [LICOSTINEL]	28		0.0028		3.3
O=C(c1c(O)nc2cc(Cl)ccc2c1O)C1CC1	6	0.35			
COc1ccccc1Cc1cccc(-c2c(O)nc3cc(Cl)ccc3c2O)c1	118		0.008		
Oc1nc2cc(Cl)ccc2c(O)c1-c1cccc(Cc2cccc3ccccc23)c1	629		0.0279		
C=C(C)COc1cccc(-c2c(O)nc3cc(Cl)ccc3c2O)c1	31		0.0109		
O=C(OCCc1ccsc1)c1c(O)nc2cc(Cl)ccc2c1O	45		3		
Oc1nc2cc(Cl)ccc2c(O)c1-c1cccc(OCc2ccccc2)c1	118		0.0122		
Oc1nc2cc(Cl)ccc2c2oc3ccccc3c12	70	4.34		28.5	
Cc1cn(-c2c(O)nc3cc(Cl)ccc3c2O)c2ccccc12	57				
Cc1cccc(-c2c(O)nc3cc(Cl)ccc3c2O)c1	14		0.084		
N[C@H](Cc1cc(I)c(OCCc2ccc(O)cc2)c(I)c1)C(=O)O	16	2	0.426	41	
Oc1nc2cc(Cl)ccc2c(O)c1-c1cccc(OCC2CC2)c1	21		0.0378		
Oc1nc2cc(Cl)ccc2c(O)c1-c1cccc(-c2ccccc2)c1	117				
O=C(CC1CCc2cc(Br)cc3[nH]c(=O)c(=O)n1c23)Nc1ccccc1 (stereo not given)	24	2.78	0.024		
Oc1ccccc1-c1cc2ccc(Cl)cc2nc1O	15			8.2	
Oc1nc2cc(Cl)ccc2c(O)c1-c1cccc(NCc2ccsc2)c1	68				

SMILES	HSAI [1]	logP [2]	IC50 [3] [µM]	PBI [4]	ED50 [5] [mg/kg]
CC(=O)c1cc(Cc2cccc(-c3c(O)c4ccc(Cl)cc4[nH]c3=O)c2)ccc1O	75		0.0427		
Oc1nc2cc(Cl)ccc2c(O)c1-c1ccco1	6				
CN(Cc1cccc(-c2c(O)nc3cc(Cl)ccc3c2O)c1)c1ccccc1	140		0.0117		
CC/C=C1\NC(=O)C(c2cccc(Oc3ccccc3)c2)=C1O	42		0.684	32	
O=C(c1ccco1)c1c(O)nc2cc(Cl)ccc2c1O	3				
O=C1Nc2cc(Cl)ccc2CC1[N+](=O)[O-] (stereo not given)	7	0.62			13.5
Oc1nc2cc(Cl)ccc2c(O)c1-c1ccc2c(c1)Oc1ccccc1O2	260	4.5			
CCOC(=O)c1c(O)c2ccc(I)cc2[nH]c1=O	7		30		
CN(C)Cc1sccc1Oc1cccc(-c2c(O)nc3cc(Cl)ccc3c2O)c1	13		0.0326		
O=C(Cc1ccccc1)c1c(O)c2ccc(Cl)cc2[nH]c1=O	28	1.66			
Oc1nc2cc(Cl)ccc2c(O)c1-c1cccc(C2=CCc3ccccc32)c1	571		0.006		
O=C(CCc1c(C(=O)O)[nH]c2cc(Cl)cc(Cl)c12)Nc1ccccc1	142		0.0364		
Oc1nc2cc(Cl)ccc2c(O)c1-c1cccc(C#Cc2ccccc2)c1	577		0.0343		
CCOC(=O)c1c(O)c2ccc(Cl)cc2[nH]c1=O		0.7	16.7		
O=C(c1c(O)nc2cc(Cl)ccc2c1O)c1csc2ccccc12	59		2.23		
O=C(OCC#Cc1cccc(O)c1)c1c(O)c2ccc(Cl)cc2[nH]c1=O	213				
Cc1ccc(-c2c(O)nc3cc(Cl)ccc3c2O)cc1	13		0.391		
Cc1ccc(Oc2cccc(-c3c(O)nc4cc(Cl)ccc4c3O)c2)cc1	310		0.0078		
CCc1cc(Cl)cc2nc(O)c(-c3cccc(Oc4ccccc4)c3)c(O)c12	837		0.00195		
O=c1[nH]c2cc(Cl)ccc2c(O)c1-c1cccc(Oc2ccsc2)c1	82	2.75			
O=C(O)c1cc(O)c2ccc(Cl)cc2n1 [7-CHLOROKYNURENIC ACID]	2	1.15			
O=C(O)c1cccc(-c2c(O)nc3cc(Cl)ccc3c2O)c1	9		0.0756		
